According to ChEMBL document CHEMBL4041524, “Synthesis and Characterization of a Novel γ-Aminobutyric Acid Type A (GABAA) Receptor Ligand That Combines Outstanding Metabolic Stability, Pharmacokinetics, and Anxiolytic Efficacy” (J Med Chem, 2016):
The source made the active and inactive calls. The rule behind the calls is not given here.

Experiments:
[1] = molecular target: T1, GABA-A receptor; alpha-3/beta-3/gamma-2 (Homo sapiens, UniProt P18507+P28472+P34903); assay: Binding affinity to human GABAA alpha3beta3gamma2 receptor expressed in HEK293 cells assessed as GABA-induced membrane potential change preincubated for 3 mins followed by addition of GABA measured after 3 mins by FLIPR assay; type: cell-based
T1 sequence (P18507 whole entry): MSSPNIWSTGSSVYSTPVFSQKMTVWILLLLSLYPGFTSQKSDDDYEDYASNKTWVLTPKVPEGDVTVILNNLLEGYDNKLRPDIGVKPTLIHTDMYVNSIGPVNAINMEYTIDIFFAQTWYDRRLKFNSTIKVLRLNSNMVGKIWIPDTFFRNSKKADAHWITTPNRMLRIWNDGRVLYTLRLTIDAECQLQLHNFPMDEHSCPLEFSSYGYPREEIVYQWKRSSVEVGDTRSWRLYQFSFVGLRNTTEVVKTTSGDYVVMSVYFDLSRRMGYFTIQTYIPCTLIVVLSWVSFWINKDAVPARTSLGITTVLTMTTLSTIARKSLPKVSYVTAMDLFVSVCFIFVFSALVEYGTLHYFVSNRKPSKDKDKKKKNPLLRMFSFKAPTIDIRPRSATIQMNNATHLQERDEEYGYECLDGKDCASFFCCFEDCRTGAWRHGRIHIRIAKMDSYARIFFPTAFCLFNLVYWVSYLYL
T1 sequence (P28472 whole entry): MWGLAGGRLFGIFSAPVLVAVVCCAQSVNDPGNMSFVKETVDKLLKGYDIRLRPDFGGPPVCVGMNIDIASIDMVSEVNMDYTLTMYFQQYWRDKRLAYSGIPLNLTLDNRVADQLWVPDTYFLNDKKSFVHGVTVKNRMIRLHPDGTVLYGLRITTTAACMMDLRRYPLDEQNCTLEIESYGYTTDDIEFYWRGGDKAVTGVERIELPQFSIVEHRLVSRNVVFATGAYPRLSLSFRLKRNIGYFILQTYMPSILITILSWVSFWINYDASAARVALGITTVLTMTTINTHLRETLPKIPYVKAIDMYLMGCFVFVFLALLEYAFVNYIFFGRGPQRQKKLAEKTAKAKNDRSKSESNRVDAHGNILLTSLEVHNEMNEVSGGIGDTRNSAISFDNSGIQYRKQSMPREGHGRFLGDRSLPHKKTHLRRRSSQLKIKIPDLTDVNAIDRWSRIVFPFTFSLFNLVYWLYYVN
T1 sequence (P34903 whole entry): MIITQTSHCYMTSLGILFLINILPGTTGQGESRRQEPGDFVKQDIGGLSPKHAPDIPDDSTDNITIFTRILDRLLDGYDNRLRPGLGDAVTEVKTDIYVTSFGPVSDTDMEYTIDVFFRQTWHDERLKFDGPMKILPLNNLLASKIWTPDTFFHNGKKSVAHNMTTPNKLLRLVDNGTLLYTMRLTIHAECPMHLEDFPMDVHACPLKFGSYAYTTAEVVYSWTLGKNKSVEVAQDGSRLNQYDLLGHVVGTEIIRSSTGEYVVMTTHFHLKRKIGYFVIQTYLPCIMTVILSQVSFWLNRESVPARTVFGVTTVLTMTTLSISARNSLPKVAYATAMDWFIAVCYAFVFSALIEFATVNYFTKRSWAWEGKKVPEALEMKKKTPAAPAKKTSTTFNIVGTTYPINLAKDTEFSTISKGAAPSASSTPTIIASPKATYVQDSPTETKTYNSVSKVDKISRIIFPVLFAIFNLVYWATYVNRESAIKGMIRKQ
In short: (§1)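 Stably transfected HEK293T cells expressing α1β3γ2 (n = 2) or α3β3γ2 (n = 1) GABAARs. Membrane potential was read as fluorescence changes on a FLIPR Tetra, and EC50 was derived.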

Liver [2] = assay: Metabolic stability in human liver microsomes assessed as compound remaining at 4 uM measured after 30 mins in presence of NADPH by LC-MS/MS analysis; type: ADME, microsome; conditions: 0.5 h
In short: (§2)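 Human, mouse or rat liver microsomes were incubated with compound at 4 μM final for 30 min at 37 °C (n = 1). Percent of parent remaining was quantified by LC-MS/MS.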

Liver [3] = assay: Metabolic stability in mouse liver microsomes assessed as compound remaining at 4 uM measured after 30 mins in presence of NADPH by LC-MS/MS analysis; type: ADME, microsome; conditions: 0.5 h; in short: as §2
Liver [4] = assay: Metabolic stability in rat liver microsomes assessed as compound remaining at 4 uM measured after 30 mins in presence of NADPH by LC-MS/MS analysis; type: ADME, microsome; conditions: 0.5 h; in short: as §2
[5] = Cytotoxicity against HEK293T cells assessed as viable cells measured after 18 hrs by CellTiter-Glo assay; type: cell-based, HEK-293T; conditions: human, read-out: LD50
In short: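 HEK293T cells were exposed to compound for 18 h (n = 4). Viable cells were quantified with CellTiter-Glo, and LD50 was derived.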

[6] = molecular target: T2, GABA-A receptor; alpha-1/beta-3/gamma-2 (Homo sapiens, UniProt P14867+P18507+P28472); assay: Binding affinity to human GABAA alpha1beta3gamma2 receptor expressed in HEK293 cells assessed as GABA-induced membrane potential change preincubated for 3 mins followed by addition of GABA measured after 3 mins by FLIPR assay; type: cell-based; in short: as §1
T2 sequence (P14867 whole entry): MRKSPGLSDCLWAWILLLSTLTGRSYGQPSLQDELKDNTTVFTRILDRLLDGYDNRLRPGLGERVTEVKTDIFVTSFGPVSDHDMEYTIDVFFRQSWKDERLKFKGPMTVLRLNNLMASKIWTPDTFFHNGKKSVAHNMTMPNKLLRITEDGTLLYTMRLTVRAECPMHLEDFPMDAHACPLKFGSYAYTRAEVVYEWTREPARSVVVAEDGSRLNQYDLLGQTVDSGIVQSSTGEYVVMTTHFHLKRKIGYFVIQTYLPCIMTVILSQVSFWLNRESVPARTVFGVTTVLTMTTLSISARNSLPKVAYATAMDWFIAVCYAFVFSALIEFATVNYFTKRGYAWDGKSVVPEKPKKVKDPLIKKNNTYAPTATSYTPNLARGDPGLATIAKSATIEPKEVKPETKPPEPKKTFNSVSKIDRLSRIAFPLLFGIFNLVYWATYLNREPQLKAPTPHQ
T2 sequence (P18507 whole entry): T1 sequence (P18507 whole entry)
T2 sequence (P28472 whole entry): T1 sequence (P28472 whole entry)

Mus musculus [7] = assay: Anxiolytic-like activity in Swiss Webster mouse marble burying model of anxiety assessed as suppression of marble burying activity at 30 mg/kg, ip administered 30 mins prior to test relative to vehicle-control; type: functional, organism-based
In short: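 Male NIH Swiss Webster mice (n = 10) received vehicle or compound at 10 or 30 mg/kg i.p. 30 min before marble burying testing. Sedation-like behaviour was noted by observation. Analysis was ANOVA with Dunnett's test vs vehicle.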

Mus musculus [8] = assay: Toxicity in Swiss mouse assessed as change in motor coordination by measuring number of falls from the rotating rod at 10 mg/kg, ip administered 30 mins prior to testing measured for 2 mins by rotarod test relative to control; type: organism-based; conditions: in vivo
In short: (§3)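 The same mice used for marble burying were placed on a rotarod at 4 r.p.m. for 2 min. No fall was scored success, one fall partial, and two falls failure.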

Mus musculus [9] = assay: Toxicity in Swiss mouse assessed as change in motor coordination by measuring number of falls from the rotating rod at 30 mg/kg, ip administered 30 mins prior to testing measured for 2 mins by rotarod test relative to control; type: organism-based; conditions: in vivo; in short: as §3
[10] = Total plasma concentration in Sprague-Dawley rat at 10 mg/kg, po measured after 15 mins by LC-MS/MS analysis; type: ADME, organism-based
In short: (§4)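 Sprague-Dawley rats (n = 3 per time point) were given 10 mg/kg p.o. Total plasma concentrations were taken at 15, 30, 60 and 120 min. Brain levels of the dosed ligand and of the carboxylic acid metabolite were taken at 60 or 120 min.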

[11] = Total plasma concentration in Sprague-Dawley rat at 10 mg/kg, po measured after 30 mins by LC-MS/MS analysis; type: ADME, organism-based; in short: as §4
[12] = Total plasma concentration in Sprague-Dawley rat at 10 mg/kg, po measured after 60 mins by LC-MS/MS analysis; type: ADME, organism-based; in short: as §4
[13] = Total plasma concentration in Sprague-Dawley rat at 10 mg/kg, po measured after 120 mins by LC-MS/MS analysis; type: ADME, organism-based; in short: as §4
[14] = Drug uptake in Sprague-Dawley rat brain at 10 mg/kg, po measured after 120 mins by LC-MS/MS analysis; type: ADME, organism-based; conditions: read-out: Drug uptake; in short: as §4
Brain = assay: Drug metabolism in Sprague-Dawley rat brain assessed as (E)-8-ethynyl-6-(pyridin-2-yl)-4H-benzo[f]imidazo[1,5-a][1,4]diazepine-3-carboxylic acid formation at 10 mg/kg, po measured after 120 mins by LC-MS/MS analysis; type: ADME, organism-based; conditions: in vivo, 2 h; in short: as §4

For `C#Cc1ccc2c(c1)C(c1ccccn1)=NCc1c(-c3nc(C)no3)ncn1-2`, the EC50 [1] was 5.15 µM, the Stability (Liver [2]) was 81% and the Stability (Liver [3]) was 85%. The Stability (Liver [4]) was 93%, the CC50 at 18 h [5] was over 100 µM and the EC50 [6] was over 20 µM. The Activity (Mus musculus [7]) was “Active”, the Activity (Mus musculus [8]) was “Non-Toxic” and the Activity (Mus musculus [9]) was “Toxic”.

With `[2H]C([2H])(C)OC(=O)c1ncn2c1CN=C(c1ccccn1)c1cc(C#C)ccc1-2` the Stability (Liver [2]) was 95%, the Stability (Liver [3]) was 63% and the Stability (Liver [4]) was 77%. The concentration at 0.25 h [10] was under 12.2 nM, the concentration at 0.5 h [11] was under 12.2 nM and the concentration at 1 h [12] was under 12.2 nM. It also gave a concentration at 2 h [13] of under 12.2 nM, a concentration at 2 h [14] of under 12.2 nM and a Drug metabolism (Brain) of under 12.2 nM. The Activity (Mus musculus [9]) was “Toxic”.

Compound `C#Cc1ccc2c(c1)C(c1ccccc1)=NCc1c(C(=O)OCC)ncn1-2` has a Stability (Liver [2]) of 35%, a Stability (Liver [3]) of 6.3% and a Stability (Liver [4]) of 36%. The Activity (Mus musculus [9]) was “Toxic”.

For `C#Cc1ccc2c(c1)C(c1ccccc1F)=NCc1c(-c3cnco3)ncn1-2`, the EC50 [1] was 0.011 µM, the Stability (Liver [2]) was 78% and the Stability (Liver [3]) was 78%. The Stability (Liver [4]) was 68%, the CC50 at 18 h [5] was 61.5 µM and the EC50 [6] was over 20 µM. The Activity (Mus musculus [7]) was “Active”, the Activity (Mus musculus [8]) was “Non-Toxic” and the Activity (Mus musculus [9]) was “Toxic”.

With `C#Cc1ccc2c(c1)C(c1ccccc1F)=NCc1c(C(=O)OCC)ncn1-2` the EC50 [1] was 0.029 µM, the Stability (Liver [2]) was 6.1% and the Stability (Liver [3]) was 6.1%. The Stability (Liver [4]) was 0.5%, the EC50 [6] was over 20 µM and the Activity (Mus musculus [9]) was “Toxic”.

`C#Cc1ccc2c(c1)C(c1ccccc1)=NCc1c(-c3cnco3)ncn1-2` gave an EC50 [1] of 0.321 µM, a Stability (Liver [2]) of 74% and a Stability (Liver [3]) of 73%. It also gave a Stability (Liver [4]) of 72%, a CC50 at 18 h [5] of 66.8 µM and an EC50 [6] of over 20 µM. The Activity (Mus musculus [7]) was “Active”, the Activity (Mus musculus [8]) was “Toxic” and the Activity (Mus musculus [9]) was “Toxic”.

For `C#Cc1ccc2c(c1)C(c1ccccn1)=NCc1c(C(=O)O)ncn1-2`, the EC50 [1] was 0.47 µM, the Stability (Liver [2]) was 96% and the Stability (Liver [3]) was 93%. For the same compound, the Stability (Liver [4]) was 99%, the EC50 [6] was over 20 µM and the concentration at 0.25 h [10] was 248 nM. It also gave a concentration at 0.5 h [11] of 293 nM, a concentration at 1 h [12] of 161 nM and a concentration at 2 h [13] of 37.5 nM. The concentration at 2 h [14] was under 12.2 nM, the Drug metabolism (Brain) was under 12.2 nM and the Activity (Mus musculus [9]) was “Toxic”.
